Assay results as given in ChEMBL document CHEMBL1165965, “Synthesis and structure-activity relationships of 1,2,3,4-tetrahydropyrido[2,3-b]pyrazines as potent and selective inhibitors of the anaplastic lymphoma kinase” (Bioorg Med Chem, 2010).

How the values were obtained:
[1] = molecular target: Serine/threonine-protein kinase PAK 4 (Homo sapiens) (UniProt O96013); experiment: Inhibition of PAK4 at 1 uM
[2] = molecular target: Calcium/calmodulin-dependent protein kinase type II subunit gamma (Homo sapiens) (UniProt Q13555); experiment: Inhibition of CAMK2G at 1 uM
Summary of the method: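 Ambit KINOMEscan screen at a single concentration across a 250–400 kinase panel, recorded as percent inhibition. Selectivity was expressed as S(90), the fraction of kinases inhibited >90%.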

[3] = molecular target: T1, Cyclin-dependent kinase-like 2 (Homo sapiens) (UniProt Q92772); experiment: Inhibition of CDKL2 at 1 uM
T1 sequence (whole entry): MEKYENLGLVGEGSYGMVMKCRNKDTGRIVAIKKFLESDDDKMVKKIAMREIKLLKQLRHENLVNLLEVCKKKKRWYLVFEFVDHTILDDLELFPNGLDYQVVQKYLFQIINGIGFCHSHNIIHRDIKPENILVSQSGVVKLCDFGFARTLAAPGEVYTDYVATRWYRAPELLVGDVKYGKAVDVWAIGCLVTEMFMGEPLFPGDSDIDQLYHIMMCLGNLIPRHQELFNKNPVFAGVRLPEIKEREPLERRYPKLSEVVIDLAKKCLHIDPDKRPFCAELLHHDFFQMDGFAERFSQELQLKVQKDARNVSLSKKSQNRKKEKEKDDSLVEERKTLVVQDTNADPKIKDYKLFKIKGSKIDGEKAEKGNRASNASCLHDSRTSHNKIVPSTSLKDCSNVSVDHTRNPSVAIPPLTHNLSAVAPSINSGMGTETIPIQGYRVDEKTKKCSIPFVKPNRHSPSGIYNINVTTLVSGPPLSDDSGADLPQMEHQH

[4] = molecular target: Death-associated protein kinase 1 (Homo sapiens) (UniProt P53355); experiment: Inhibition of DAPK1 at 1 uM
Summary of the method: (§1)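 Single-concentration screen using Ambit Bioscience KINOMEscan technology across a panel of 250–400 kinases. Per-kinase inhibition from this screen was summarized as S(90), the fraction of kinases inhibited by more than 90%.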

[5] = molecular target: T2, Serine/threonine-protein kinase PLK4 (Homo sapiens) (UniProt O00444); experiment: Inhibition of PLK4 at 1 uM
T2 sequence (whole entry): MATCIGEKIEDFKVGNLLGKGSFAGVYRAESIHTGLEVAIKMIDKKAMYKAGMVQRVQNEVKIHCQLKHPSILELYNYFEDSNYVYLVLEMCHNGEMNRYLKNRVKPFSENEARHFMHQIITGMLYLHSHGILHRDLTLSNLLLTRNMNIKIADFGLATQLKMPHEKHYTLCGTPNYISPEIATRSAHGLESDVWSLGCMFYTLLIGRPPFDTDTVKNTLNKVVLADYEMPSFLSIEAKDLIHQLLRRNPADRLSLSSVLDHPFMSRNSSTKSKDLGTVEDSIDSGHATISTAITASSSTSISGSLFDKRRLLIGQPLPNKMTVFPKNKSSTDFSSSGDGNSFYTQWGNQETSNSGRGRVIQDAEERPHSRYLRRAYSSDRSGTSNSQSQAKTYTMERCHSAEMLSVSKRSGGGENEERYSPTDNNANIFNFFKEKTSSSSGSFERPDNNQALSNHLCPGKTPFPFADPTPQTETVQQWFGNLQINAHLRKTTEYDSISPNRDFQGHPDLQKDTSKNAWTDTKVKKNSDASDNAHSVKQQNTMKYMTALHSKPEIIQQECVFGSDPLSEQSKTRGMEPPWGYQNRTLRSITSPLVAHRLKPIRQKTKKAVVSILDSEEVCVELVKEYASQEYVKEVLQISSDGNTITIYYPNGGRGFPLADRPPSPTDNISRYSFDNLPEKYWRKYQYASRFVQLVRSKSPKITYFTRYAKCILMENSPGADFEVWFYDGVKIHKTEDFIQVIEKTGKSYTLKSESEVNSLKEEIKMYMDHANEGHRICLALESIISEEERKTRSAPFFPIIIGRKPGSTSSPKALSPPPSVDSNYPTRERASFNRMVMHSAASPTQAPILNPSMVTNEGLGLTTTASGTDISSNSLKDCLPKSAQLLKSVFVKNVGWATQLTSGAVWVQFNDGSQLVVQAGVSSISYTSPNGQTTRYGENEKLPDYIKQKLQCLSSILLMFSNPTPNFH

[6] = molecular target: Fibroblast growth factor receptor 3 (Homo sapiens) (UniProt P22607); experiment: Inhibition of FGFR3 at 1 uM
Summary of the method: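 Single-concentration screen on the Ambit KINOMEscan platform, run against a panel of 250–400 kinases. Per-kinase inhibition was also summarized as S(90), the fraction of kinases inhibited by more than 90%.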

[7] = molecular target: T3, Ephrin type-B receptor 4 (Homo sapiens) (UniProt P54760); experiment: Inhibition of EPHB4 at 1 uM; summary of the method: as §1
T3 sequence (whole entry): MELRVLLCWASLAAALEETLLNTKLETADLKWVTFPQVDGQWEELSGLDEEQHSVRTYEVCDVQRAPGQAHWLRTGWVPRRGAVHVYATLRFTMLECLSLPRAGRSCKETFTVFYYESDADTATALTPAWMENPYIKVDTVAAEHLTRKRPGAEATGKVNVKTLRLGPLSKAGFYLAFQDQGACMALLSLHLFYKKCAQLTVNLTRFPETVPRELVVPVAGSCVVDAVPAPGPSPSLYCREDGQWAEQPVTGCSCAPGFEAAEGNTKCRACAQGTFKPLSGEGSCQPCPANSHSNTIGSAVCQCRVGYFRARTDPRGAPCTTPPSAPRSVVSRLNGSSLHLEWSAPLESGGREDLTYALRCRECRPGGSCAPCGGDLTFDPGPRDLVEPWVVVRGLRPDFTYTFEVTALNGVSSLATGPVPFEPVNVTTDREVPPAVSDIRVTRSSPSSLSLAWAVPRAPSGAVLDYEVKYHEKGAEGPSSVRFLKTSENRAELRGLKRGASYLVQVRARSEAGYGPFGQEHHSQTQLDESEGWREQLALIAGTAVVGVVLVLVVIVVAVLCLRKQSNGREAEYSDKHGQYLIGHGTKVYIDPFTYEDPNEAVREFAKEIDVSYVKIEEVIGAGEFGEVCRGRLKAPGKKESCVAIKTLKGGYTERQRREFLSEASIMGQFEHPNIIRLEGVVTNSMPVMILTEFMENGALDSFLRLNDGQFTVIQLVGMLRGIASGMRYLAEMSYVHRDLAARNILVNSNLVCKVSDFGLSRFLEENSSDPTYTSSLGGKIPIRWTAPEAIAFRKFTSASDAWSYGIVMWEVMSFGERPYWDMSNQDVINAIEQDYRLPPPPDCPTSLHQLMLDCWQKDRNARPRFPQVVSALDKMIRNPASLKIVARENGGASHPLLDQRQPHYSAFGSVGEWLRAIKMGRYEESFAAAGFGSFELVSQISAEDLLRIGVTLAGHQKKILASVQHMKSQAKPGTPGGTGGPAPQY

Chain of Death-associated protein kinase 1 (Homo sapiens) (P53355 whole entry, looked up): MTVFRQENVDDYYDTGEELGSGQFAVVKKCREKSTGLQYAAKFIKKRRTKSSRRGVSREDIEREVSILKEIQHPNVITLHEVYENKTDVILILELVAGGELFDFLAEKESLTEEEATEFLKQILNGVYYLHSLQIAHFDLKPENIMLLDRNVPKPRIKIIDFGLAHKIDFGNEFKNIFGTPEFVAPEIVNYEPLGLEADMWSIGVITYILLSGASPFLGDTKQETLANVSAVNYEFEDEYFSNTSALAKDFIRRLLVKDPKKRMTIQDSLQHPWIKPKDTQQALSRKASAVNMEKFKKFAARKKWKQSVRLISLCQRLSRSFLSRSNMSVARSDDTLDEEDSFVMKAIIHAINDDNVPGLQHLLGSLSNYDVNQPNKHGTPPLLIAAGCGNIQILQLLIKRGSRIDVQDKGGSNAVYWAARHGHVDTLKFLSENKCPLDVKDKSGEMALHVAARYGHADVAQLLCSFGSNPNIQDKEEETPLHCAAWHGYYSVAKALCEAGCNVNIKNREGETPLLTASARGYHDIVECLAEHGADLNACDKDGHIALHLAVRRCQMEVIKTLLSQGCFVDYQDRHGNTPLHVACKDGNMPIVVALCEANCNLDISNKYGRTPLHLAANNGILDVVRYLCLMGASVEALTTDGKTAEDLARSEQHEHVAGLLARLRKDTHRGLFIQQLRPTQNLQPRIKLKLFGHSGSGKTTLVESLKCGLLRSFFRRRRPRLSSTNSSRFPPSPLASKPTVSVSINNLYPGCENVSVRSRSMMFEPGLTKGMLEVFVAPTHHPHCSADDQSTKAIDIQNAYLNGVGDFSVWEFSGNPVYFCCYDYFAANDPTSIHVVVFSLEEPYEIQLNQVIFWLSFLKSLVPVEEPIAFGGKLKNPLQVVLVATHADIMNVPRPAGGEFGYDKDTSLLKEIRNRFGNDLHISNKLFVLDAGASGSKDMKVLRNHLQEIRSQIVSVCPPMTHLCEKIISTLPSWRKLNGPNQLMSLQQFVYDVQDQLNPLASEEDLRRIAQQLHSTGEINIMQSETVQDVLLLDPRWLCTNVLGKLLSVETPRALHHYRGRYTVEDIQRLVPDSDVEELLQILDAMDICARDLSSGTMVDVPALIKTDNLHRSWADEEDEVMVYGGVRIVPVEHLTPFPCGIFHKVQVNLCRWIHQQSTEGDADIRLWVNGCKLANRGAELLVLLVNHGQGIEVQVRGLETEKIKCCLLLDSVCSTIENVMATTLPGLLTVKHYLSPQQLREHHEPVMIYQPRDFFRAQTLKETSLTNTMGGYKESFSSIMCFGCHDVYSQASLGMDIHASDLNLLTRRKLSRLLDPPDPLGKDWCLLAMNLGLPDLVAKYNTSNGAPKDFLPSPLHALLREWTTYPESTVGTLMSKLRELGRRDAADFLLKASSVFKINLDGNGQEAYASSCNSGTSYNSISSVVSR
Chain of Fibroblast growth factor receptor 3 (Homo sapiens) (P22607 23-806 limits assumed): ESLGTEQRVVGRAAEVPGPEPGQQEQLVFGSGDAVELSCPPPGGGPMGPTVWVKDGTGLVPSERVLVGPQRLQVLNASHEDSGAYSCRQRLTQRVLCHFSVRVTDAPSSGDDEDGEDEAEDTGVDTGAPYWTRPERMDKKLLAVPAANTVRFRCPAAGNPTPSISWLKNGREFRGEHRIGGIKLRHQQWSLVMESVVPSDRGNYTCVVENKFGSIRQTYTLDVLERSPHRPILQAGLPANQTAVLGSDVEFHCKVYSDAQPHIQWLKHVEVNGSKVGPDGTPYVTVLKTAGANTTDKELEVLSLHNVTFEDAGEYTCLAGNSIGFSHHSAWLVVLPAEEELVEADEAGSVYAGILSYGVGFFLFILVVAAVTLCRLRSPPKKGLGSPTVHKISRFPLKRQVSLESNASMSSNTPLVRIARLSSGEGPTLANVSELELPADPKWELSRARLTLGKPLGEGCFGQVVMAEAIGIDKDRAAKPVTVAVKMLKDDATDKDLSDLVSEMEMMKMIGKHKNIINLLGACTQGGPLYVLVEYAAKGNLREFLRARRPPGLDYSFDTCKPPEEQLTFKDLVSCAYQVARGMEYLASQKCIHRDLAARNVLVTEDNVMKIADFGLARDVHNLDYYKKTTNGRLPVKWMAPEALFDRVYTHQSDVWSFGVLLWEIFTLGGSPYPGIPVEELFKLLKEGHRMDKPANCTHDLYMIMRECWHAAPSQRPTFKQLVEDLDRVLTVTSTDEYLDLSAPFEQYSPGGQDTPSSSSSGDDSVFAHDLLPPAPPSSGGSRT
Chain of Serine/threonine-protein kinase PAK 4 (Homo sapiens) (O96013 whole entry, looked up): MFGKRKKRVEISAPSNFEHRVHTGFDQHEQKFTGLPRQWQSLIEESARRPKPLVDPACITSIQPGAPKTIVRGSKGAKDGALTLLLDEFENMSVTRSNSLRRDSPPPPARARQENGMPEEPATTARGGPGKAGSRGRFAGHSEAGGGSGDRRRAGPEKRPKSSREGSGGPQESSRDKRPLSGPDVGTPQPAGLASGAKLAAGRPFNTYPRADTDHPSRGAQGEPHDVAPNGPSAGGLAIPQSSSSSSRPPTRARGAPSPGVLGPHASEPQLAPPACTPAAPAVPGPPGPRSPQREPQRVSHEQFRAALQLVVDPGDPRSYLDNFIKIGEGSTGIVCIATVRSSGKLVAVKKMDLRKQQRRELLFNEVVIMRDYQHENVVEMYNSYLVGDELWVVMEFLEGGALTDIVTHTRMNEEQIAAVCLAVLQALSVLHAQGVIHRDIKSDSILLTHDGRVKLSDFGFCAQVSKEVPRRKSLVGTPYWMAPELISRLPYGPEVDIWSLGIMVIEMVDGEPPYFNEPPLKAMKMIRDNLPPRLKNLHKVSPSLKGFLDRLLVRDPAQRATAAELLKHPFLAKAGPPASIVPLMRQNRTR
Chain of Calcium/calmodulin-dependent protein kinase type II subunit gamma (Homo sapiens) (Q13555 whole entry): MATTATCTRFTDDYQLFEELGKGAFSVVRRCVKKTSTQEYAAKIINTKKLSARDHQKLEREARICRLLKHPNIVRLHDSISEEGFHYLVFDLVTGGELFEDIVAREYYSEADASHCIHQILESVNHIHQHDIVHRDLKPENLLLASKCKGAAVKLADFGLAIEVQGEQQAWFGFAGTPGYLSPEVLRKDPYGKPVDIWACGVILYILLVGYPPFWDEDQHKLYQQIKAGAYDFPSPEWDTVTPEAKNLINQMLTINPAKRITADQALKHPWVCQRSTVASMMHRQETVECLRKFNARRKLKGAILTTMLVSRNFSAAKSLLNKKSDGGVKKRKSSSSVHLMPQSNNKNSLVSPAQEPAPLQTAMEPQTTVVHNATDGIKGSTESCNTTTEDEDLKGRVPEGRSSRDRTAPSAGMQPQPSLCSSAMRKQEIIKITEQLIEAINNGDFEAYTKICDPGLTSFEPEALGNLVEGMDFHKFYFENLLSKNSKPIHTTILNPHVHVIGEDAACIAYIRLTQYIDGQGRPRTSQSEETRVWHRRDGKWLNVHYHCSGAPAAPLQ

CN1CCN(c2ccc(-c3cnc4c(c3)N(Cc3cc(F)ccc3F)CCN4)cn2)CC1
inhibition [1]: < 50%
inhibition [2]: < 50%
inhibition [3]: < 50%
inhibition [4]: < 50%
inhibition [5]: < 50%
inhibition [6]: < 50%
inhibition [7]: < 50%

O=C(c1ccc(-c2cnc3c(c2)N(Cc2cc(Cl)ccc2C(F)(F)F)CCN3)cc1)N1CCC(N2CCCC2)CC1
inhibition [1]: < 50%
inhibition [2]: < 50%
inhibition [4]: < 50%
inhibition [5]: 92.4%
inhibition [6]: < 50%
inhibition [7]: < 50%

O=C(c1ccc(-c2cnc3c(c2)N(Cc2cc(Cl)ccc2C(F)(F)F)CCN3)cc1)N1CCCCC1
inhibition [1]: < 50%
inhibition [2]: < 50%
inhibition [4]: < 50%
inhibition [5]: < 50%
inhibition [6]: < 50%
inhibition [7]: < 50%

CN1CCN(c2ccc(-c3cnc4c(c3)N(Cc3c(F)ccc(F)c3Cl)CCN4)cn2)CC1
inhibition [1]: < 50%
inhibition [2]: < 50%
inhibition [3]: < 50%
inhibition [4]: < 50%
inhibition [5]: < 50%
inhibition [6]: < 50%
inhibition [7]: < 50%

COC1CCN(C(=O)c2ccc(-c3cnc4c(c3)N(Cc3cc(Cl)ccc3C(F)(F)F)CCN4)cc2)CC1
inhibition [1]: < 50%
inhibition [2]: < 50%
inhibition [4]: < 50%
inhibition [5]: 73.8%
inhibition [6]: < 50%
inhibition [7]: < 50%

O=C(O)c1ccc(-c2cnc3c(c2)N(Cc2cc(Cl)ccc2C(F)(F)F)CCN3)cc1
inhibition [1]: < 50%
inhibition [2]: < 50%
inhibition [4]: < 50%
inhibition [5]: 91.7%
inhibition [6]: < 50%
inhibition [7]: < 50%

CC(=O)N1CCN(c2cc(-c3cnc4c(c3)N(Cc3cc(Cl)ccc3C(F)(F)F)CCN4)ccn2)CC1
inhibition [1]: < 50%
inhibition [2]: < 50%
inhibition [3]: < 50%
inhibition [4]: < 50%
inhibition [5]: < 50%
inhibition [6]: < 50%
inhibition [7]: < 50%

FC(F)(F)c1ccc(Cl)cc1CN1CCNc2ncc(-c3ccnc(N4CCNCC4)c3)cc21
inhibition [1]: < 50%
inhibition [2]: < 50%
inhibition [3]: < 50%
inhibition [4]: < 50%
inhibition [5]: < 50%
inhibition [6]: < 50%
inhibition [7]: < 50%

CN1CCN(c2ccc(-c3cnc4c(c3)N(Cc3cc(Cl)ccc3C(F)(F)F)CCN4)cn2)CC1
inhibition [1]: < 50%
inhibition [2]: < 50%
inhibition [3]: < 50%
inhibition [4]: < 50%
inhibition [5]: < 50%
inhibition [6]: < 50%
inhibition [7]: < 50%

CN1CCN(c2ccc(-c3cnc4c(c3)N(Cc3cc(Cl)ccc3Cl)CCN4)cn2)CC1
inhibition [1]: < 50%
inhibition [2]: < 50%
inhibition [3]: < 50%
inhibition [4]: < 50%
inhibition [5]: < 50%
inhibition [6]: < 50%
inhibition [7]: < 50%
